Data on one compound can be found in ChEMBL document CHEMBL4052618, “Design, synthesis, SAR discussion, in vitro and in vivo evaluation of novel selective EGFR modulator to inhibit L858R/T790M double mutants” (Eur J Med Chem, 2017).

SMILES strings stand for the structures.

Data set [1] is described as follows: Half life in human liver microsomes. The class given is ADME, microsome. (Microsomes from liver hold many membrane-bound enzymes, among them those of drug oxidation.)
Data set [2] in a line: Half life in human hepatocytes. The class given is ADME, cell-based, Hepatocyte.
Data set [3] is described as follows: Intrinsic clearance in rat hepatocytes assessed per million cells. The class given is ADME, cell-based, Hepatocyte.
The nature of data set [4]: MRT in Sprague-Dawley rat at 10 mg/kg, po administered via gavage by LC-MS/MS analysis. The conditions noted are these: in vivo. It counts as ADME, organism-based. In a few lines:
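Male Sprague-Dawley rats (200-240 g) received 1 mg/kg by tail-vein injection in 2% DMSO, 20% PEG400 and 78% buffered saline, or 10 mg/kg by oral gavage in 0.5% methylcellulose. Orbital sinus blood was drawn into heparinized tubes at 2, 5, 15 and 30 min and at 1, 2, 4, 8, 12 and 24 h, then centrifuged. Plasma was measured by LC/MS/MS in SRM mode, with non-compartmental analysis.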

Data set [5] is described as follows: AUC (0 to 24 hrs) in Sprague-Dawley rat at 1 mg/kg, iv by LC-MS/MS analysis. The conditions noted are these: in vivo. Set-up: time < 24 hr, dose 1 mg/kg, route intravenous. It counts as ADME, organism-based.
For data set [6], the system named is NCI-H1975. As to the kind of experiment: In vivo anti tumor activity against human NCI-H1975 cells xenografted in nude C.B-17 SCID mouse model assessed as tumor growth inhibition at 5 mg/kg, ig for 18 days measured twice a week relative to control. It counts as functional. The conditions noted are these: NCI-H1975, po, 432 h, read-out: TGI. In a few lines: (§1)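 H1975 s.c. xenografts (5 × 10^6 cells) were grown in C.B-17 SCID mice and randomized at 100-150 mm3 (n = 9). Mice were dosed intragastrically once daily for 18 days against a PBS control. TGI% = (TWcontrol − TWtreatment)/TWcontrol × 100, where TW is the mean tumor weight on day 18.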

For data set [7], the system named is NCI-H1975. As to the kind of experiment: In vivo anti tumor activity against human NCI-H1975 cells xenografted in nude C.B-17 SCID mouse model assessed as tumor growth inhibition at 20 mg/kg, ig for 18 days measured twice a week relative to control. It counts as functional. The conditions noted are these: NCI-H1975, po, 432 h, read-out: TGI. In a few lines:
as §1

In data set [8] the target is AMP-activated protein kinase (AMPK) alpha-1/beta-1/gamma-1 (Homo sapiens) (UniProt P54619+Q9Y478+Q13131). Briefly: Inhibition of AMPK A1/B1/G1 (unknown origin) at 1 uM relative to control. The class given is protein-complex assay.
AMP-activated protein kinase (AMPK) alpha-1/beta-1/gamma-1 (Homo sapiens), sequence (P54619 whole entry, canonical isoform): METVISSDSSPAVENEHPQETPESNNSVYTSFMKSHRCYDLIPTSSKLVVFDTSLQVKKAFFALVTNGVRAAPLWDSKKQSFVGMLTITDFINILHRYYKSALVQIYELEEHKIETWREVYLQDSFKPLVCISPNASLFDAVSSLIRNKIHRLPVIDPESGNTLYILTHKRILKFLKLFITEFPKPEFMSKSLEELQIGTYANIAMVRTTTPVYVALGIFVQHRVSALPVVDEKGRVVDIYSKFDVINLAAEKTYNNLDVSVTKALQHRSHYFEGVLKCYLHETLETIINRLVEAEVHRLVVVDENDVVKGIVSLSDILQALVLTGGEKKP
AMP-activated protein kinase (AMPK) alpha-1/beta-1/gamma-1 (Homo sapiens), sequence (Q13131 whole entry partner, canonical isoform): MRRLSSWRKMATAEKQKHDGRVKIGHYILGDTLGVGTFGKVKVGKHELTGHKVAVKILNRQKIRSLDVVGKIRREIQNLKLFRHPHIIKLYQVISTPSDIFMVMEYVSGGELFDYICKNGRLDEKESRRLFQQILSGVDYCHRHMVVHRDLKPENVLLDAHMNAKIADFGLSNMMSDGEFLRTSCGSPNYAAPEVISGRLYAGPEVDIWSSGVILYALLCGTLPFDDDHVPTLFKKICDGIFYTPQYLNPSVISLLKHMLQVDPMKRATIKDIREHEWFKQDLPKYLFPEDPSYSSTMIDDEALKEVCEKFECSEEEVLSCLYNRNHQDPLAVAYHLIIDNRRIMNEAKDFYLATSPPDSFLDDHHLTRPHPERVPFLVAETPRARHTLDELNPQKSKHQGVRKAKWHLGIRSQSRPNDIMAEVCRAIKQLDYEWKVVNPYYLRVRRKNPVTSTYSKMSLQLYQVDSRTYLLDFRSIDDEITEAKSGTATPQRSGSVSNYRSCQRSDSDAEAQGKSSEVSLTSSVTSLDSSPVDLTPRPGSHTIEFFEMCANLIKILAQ
AMP-activated protein kinase (AMPK) alpha-1/beta-1/gamma-1 (Homo sapiens), sequence (Q9Y478 2-270 partner limits assumed): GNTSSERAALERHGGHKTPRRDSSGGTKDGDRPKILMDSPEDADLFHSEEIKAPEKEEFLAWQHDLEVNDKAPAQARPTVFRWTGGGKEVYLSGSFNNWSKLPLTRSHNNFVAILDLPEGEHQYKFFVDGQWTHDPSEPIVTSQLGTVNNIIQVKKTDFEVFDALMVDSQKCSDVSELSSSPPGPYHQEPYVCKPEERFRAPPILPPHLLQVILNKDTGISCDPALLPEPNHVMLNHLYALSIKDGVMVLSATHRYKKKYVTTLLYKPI
Data set [9] has as its target Casein kinase I isoform epsilon (Homo sapiens) (UniProt P49674). As to the kind of experiment: Inhibition of CSNK1E (unknown origin) at 1 uM relative to control.
For data set [10], the target named is Fibroblast growth factor receptor 1 (Homo sapiens) (UniProt P11362). As to the kind of experiment: Inhibition of FGFR1 (unknown origin) at 1 uM relative to control.
Fibroblast growth factor receptor 1 (Homo sapiens), sequence (P11362 22-822 limits assumed): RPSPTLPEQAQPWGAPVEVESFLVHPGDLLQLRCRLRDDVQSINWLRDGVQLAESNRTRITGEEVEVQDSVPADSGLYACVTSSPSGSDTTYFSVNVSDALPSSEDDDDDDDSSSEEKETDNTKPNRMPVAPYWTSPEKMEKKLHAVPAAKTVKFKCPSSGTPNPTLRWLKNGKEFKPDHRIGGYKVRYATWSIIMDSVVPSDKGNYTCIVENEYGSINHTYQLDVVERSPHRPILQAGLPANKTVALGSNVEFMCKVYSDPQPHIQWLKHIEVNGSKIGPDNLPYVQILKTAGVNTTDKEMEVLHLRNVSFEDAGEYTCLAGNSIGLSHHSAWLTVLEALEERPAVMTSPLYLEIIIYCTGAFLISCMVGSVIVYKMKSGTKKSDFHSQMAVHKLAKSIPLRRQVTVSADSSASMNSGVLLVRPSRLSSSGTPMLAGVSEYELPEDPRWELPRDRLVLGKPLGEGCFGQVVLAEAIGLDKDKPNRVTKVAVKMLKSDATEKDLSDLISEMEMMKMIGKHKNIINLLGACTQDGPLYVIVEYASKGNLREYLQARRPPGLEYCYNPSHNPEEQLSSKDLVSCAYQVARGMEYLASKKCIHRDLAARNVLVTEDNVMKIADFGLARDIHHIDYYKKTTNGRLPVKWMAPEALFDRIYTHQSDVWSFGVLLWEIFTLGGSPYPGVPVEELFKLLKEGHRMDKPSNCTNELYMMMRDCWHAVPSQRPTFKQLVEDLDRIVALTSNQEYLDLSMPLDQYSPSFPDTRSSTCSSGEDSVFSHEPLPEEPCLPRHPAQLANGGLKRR
For data set [11], the target named is Mitogen-activated protein kinase 1 (Homo sapiens) (UniProt P28482). As to the kind of experiment: Inhibition of MAPK1 (unknown origin) at 1 uM relative to control.
Mitogen-activated protein kinase 1 (Homo sapiens), sequence (P28482 whole entry): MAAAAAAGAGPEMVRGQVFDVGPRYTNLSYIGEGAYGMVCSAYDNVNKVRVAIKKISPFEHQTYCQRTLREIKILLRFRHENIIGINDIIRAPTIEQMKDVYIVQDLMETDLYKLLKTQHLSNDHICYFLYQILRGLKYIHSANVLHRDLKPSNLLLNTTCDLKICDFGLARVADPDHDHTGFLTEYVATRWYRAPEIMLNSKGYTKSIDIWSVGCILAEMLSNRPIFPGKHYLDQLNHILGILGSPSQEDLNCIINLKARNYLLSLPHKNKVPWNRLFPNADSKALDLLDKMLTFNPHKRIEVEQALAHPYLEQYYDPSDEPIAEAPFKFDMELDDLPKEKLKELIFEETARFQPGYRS
Data set [12] deals with Protein-tyrosine kinase 6 (Homo sapiens) (UniProt Q13882). As to the kind of experiment: Inhibition of PTK6 (unknown origin) at 1 uM relative to control.
Protein-tyrosine kinase 6 (Homo sapiens), sequence (Q13882 whole entry, looked up): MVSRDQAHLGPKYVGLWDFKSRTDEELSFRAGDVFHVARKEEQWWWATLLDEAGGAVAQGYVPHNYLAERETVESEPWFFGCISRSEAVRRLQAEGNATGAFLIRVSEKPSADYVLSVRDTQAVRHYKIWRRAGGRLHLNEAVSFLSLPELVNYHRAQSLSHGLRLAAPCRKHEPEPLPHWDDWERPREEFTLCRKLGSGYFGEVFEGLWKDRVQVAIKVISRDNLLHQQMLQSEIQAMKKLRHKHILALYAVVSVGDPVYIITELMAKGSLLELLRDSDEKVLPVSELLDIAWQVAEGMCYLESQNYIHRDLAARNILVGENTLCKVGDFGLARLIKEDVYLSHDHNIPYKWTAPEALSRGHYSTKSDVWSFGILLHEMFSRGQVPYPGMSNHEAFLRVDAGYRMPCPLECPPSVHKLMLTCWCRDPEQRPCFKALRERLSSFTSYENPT

Casein kinase I isoform epsilon (Homo sapiens), sequence (P49674 whole entry, looked up, canonical isoform): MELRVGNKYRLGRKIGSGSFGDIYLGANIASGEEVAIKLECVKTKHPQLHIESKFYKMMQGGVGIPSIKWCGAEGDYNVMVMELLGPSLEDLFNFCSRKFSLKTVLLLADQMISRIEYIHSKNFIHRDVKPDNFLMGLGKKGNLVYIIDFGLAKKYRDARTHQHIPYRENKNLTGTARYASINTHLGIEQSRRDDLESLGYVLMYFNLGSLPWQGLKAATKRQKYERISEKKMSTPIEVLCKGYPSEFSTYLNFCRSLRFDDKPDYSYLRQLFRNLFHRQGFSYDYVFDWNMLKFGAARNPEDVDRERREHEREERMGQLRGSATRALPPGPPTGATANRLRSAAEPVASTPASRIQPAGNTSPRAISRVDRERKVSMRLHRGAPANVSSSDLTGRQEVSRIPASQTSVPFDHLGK

Consider `C=CC(=O)Nc1cc(Nc2nccc(-c3cn4c5c(cccc35)CCC4)n2)c(OC)cc1N(C)CCN(C)C`, for which the half-life (as a rule, the time needed for the level to fall by half in the phase considered) is above 3 h in [1] and 2.31 h in [2]. This compound came in with a CLH in data set [3] of 21 µL/min/10^6 cells. Further, in data set [4], the MRT (usually the average time that molecules of a dose stay in the body) came out at 5.7 h. Besides, the AUC(0-t) – broadly, the area under the concentration-time curve up to a stated or last time point – at 24 h in [5] was 190 ng·h/mL. Further, in the data set with NCI-H1975 [6], the inhibition in vivo at 5 mg/kg came to 46.8%. Also, the inhibition in vivo at 20 mg/kg in the data set on NCI-H1975 [7] was determined as 96.3%. The inhibition (in general, the change of the read-out against control, counted positive when it falls) is 7% in data set [8]; 3% in data set [9]; 7% in data set [10]; -3% in data set [11]; 83% in data set [12].
